Assay results from ChEMBL document CHEMBL1641462, “Synthesis and in vivo evaluation of ¹⁸F-fluoroethyl GF120918 and XR9576 as positron emission tomography probes for assessing the function of drug efflux transporters” (Bioorg Med Chem, 2011).

Assays:
Lung [1] = assay: Biodistribution in FVB mouse lung assessed per gram of tissue at 1 to 4.8 MBq, iv after 5 mins; assay type: ADME, organism-based; conditions: in vivo
Procedure, shortened: (§1)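 Male FVB mice (8–10 weeks, 25–29 g) received tracer iv (1.0–4.8 MBq, 7.1–34 pmol). Killed by cervical dislocation at 5, 15, 30, 60 or 90 min. Blood taken by heart puncture; tissues dissected, weighed and gamma-counted. Activity decay-corrected to injection time and given as %ID/g; mean ± SD, n = 4 per time point.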

Liver [2] = assay: Biodistribution in FVB mouse liver assessed per gram of tissue at 1 to 4.8 MBq, iv after 5 mins; assay type: ADME, organism-based; conditions: in vivo; procedure, shortened: as §1
Pancreas [3] = assay: Biodistribution in FVB mouse pancreas assessed per gram of tissue at 1 to 4.8 MBq, iv after 5 mins; assay type: ADME, organism-based; conditions: in vivo
Procedure, shortened: (§2)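 Male FVB mice (8–10 weeks, 25–29 g) given tracer 1.0–4.8 MBq/7.1–34 pmol iv; killed by cervical dislocation at set times (n = 4 per group). Blood by heart puncture; tissues dissected, weighed and gamma counted. Radioactivity decay-corrected to injection time, expressed as %ID/g, mean ± SD.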

Kidney [4] = assay: Biodistribution in FVB mouse kidney assessed per gram of tissue at 1 to 4.8 MBq, iv after 5 mins; assay type: ADME, organism-based; conditions: in vivo; procedure, shortened: as §1
[5] = Biodistribution in FVB mouse small intestine assessed per gram of tissue at 1 to 4.8 MBq, iv after 5 mins; assay type: ADME, organism-based; conditions: in vivo; procedure, shortened: as §2
Blood [6] = assay: Biodistribution in FVB mouse blood assessed per gram of tissue at 1 to 4.8 MBq, iv after 15 mins; assay type: ADME, organism-based; conditions: in vivo, 0.25 h; procedure, shortened: as §1
Heart [7] = assay: Biodistribution in FVB mouse heart assessed per gram of tissue at 1 to 4.8 MBq, iv after 15 mins; assay type: ADME, organism-based; conditions: in vivo, 0.25 h; procedure, shortened: as §1
Liver [8] = assay: Biodistribution in FVB mouse liver assessed per gram of tissue at 1 to 4.8 MBq, iv after 15 mins; assay type: ADME, organism-based; conditions: in vivo, 0.25 h; procedure, shortened: as §1
Kidney [9] = assay: Biodistribution in FVB mouse kidney assessed per gram of tissue at 1 to 4.8 MBq, iv after 15 mins; assay type: ADME, organism-based; conditions: in vivo, 0.25 h; procedure, shortened: as §1
[10] = Biodistribution in FVB mouse small intestine assessed per gram of tissue at 1 to 4.8 MBq, iv after 15 mins; assay type: ADME, organism-based; conditions: in vivo, 0.25 h; procedure, shortened: as §2
Bone = assay: Biodistribution in FVB mouse bone assessed per gram of tissue at 1 to 4.8 MBq, iv after 15 mins; assay type: ADME, organism-based, Bone element; conditions: in vivo, 0.25 h; procedure, shortened: as §1
Liver [11] = assay: Biodistribution in FVB mouse liver assessed per gram of tissue at 1 to 4.8 MBq, iv after 30 mins; assay type: ADME, organism-based; conditions: in vivo, 0.5 h; procedure, shortened: as §1
Pancreas [12] = assay: Biodistribution in FVB mouse pancreas assessed per gram of tissue at 1 to 4.8 MBq, iv after 30 mins; assay type: ADME, organism-based; conditions: in vivo, 0.5 h; procedure, shortened: as §2
Spleen = assay: Biodistribution in FVB mouse spleen assessed per gram of tissue at 1 to 4.8 MBq, iv after 30 mins; assay type: ADME, organism-based; conditions: in vivo, 0.5 h; procedure, shortened: as §2
Brain [13] = assay: Biodistribution in FVB mouse brain assessed per gram of tissue at 1 to 4.8 MBq, iv after 30 mins; assay type: ADME, organism-based; conditions: in vivo, 0.5 h; procedure, shortened: as §1
Heart [14] = assay: Biodistribution in FVB mouse heart assessed per gram of tissue at 1 to 4.8 MBq, iv after 60 mins; assay type: ADME, organism-based; conditions: in vivo, 1 h; procedure, shortened: as §1
Lung [15] = assay: Biodistribution in FVB mouse lung assessed per gram of tissue at 1 to 4.8 MBq, iv after 60 mins; assay type: ADME, organism-based; conditions: in vivo, 1 h; procedure, shortened: as §1
Liver [16] = assay: Biodistribution in FVB mouse liver assessed per gram of tissue at 1 to 4.8 MBq, iv after 60 mins; assay type: ADME, organism-based; conditions: in vivo, 1 h; procedure, shortened: as §1
Kidney [17] = assay: Biodistribution in FVB mouse kidney assessed per gram of tissue at 1 to 4.8 MBq, iv after 60 mins; assay type: ADME, organism-based; conditions: in vivo, 1 h; procedure, shortened: as §1
[18] = Biodistribution in FVB mouse small intestine assessed per gram of tissue at 1 to 4.8 MBq, iv after 60 mins; assay type: ADME, organism-based; conditions: in vivo, 1 h; procedure, shortened: as §2
Muscle tissue = assay: Biodistribution in FVB mouse muscle assessed per gram of tissue at 1 to 4.8 MBq, iv after 60 mins; assay type: ADME, organism-based; conditions: in vivo, 1 h; procedure, shortened: as §1
Blood [19] = assay: Biodistribution in FVB mouse blood assessed per gram of tissue at 1 to 4.8 MBq, iv after 90 mins; assay type: ADME, organism-based; conditions: in vivo, 1.5 h; procedure, shortened: as §1
Heart [20] = assay: Biodistribution in FVB mouse heart assessed per gram of tissue at 1 to 4.8 MBq, iv after 90 mins; assay type: ADME, organism-based; conditions: in vivo, 1.5 h; procedure, shortened: as §1
Pancreas [21] = assay: Biodistribution in FVB mouse pancreas assessed per gram of tissue at 1 to 4.8 MBq, iv after 90 mins; assay type: ADME, organism-based; conditions: in vivo, 1.5 h; procedure, shortened: as §2
Kidney [22] = assay: Biodistribution in FVB mouse kidney assessed per gram of tissue at 1 to 4.8 MBq, iv after 90 mins; assay type: ADME, organism-based; conditions: in vivo, 1.5 h; procedure, shortened: as §1
Plasma = assay: Metabolic stability in FVB mouse plasma assessed as recovery of radioactivity at 1 to 4.8 MBq, iv by HPLC analysis; assay type: ADME, organism-based; conditions: in vivo
Procedure, shortened: (§3)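 Brain homogenate or plasma from tracer plus GF120918 (5 mg/kg) co-injected FVB mice deproteinized with equal volume ice-cold acetonitrile; radioactivity in supernatant, precipitate and HPLC waste gamma counted to give recovery, mean ± SD (n = 7).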

Brain [23] = assay: Metabolic stability in FVB mouse brain assessed as recovery of radioactivity at 1 to 4.8 MBq, iv by HPLC analysis; assay type: ADME, organism-based; conditions: in vivo; procedure, shortened: as §3
Brain [24] = assay: Biodistribution in P-gp knockout mouse brain at 3.3 to 4.9 MBq, iv after up to 60 mins; assay type: ADME, organism-based; conditions: in vivo, 1 h
Brain [25] = assay: Ratio of AUC (0 to 60 mins) in P-gp/BCRP knockout mouse brain to AUC (0 to 60 mins) in wild type mouse brain at 2.8 to 5.6 MBq, iv; assay type: ADME, organism-based; conditions: in vivo
Brain [26] = assay: AUC (0 to 60 mins) in wild type mouse brain at 2.8 to 5.6 MBq, iv; assay type: ADME, organism-based; conditions: in vivo
Procedure, shortened: (§4)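 Small-animal PET in male wild-type and knockout mice under isoflurane (1.0–1.5%), prone on the scanner bed. Tracer (2.8–5.6 MBq, 20–40 pmol) given iv, with or without co-injected GF120918 at 5 mg/kg. Dynamic 60-min list-mode scan. Decay-corrected SUV read from ROIs on brain, and on the ventricular cavity for blood. AUC taken over 0–60 min in SUV·min; n = 4 per group.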

Brain [27] = assay: AUC (0 to 60 mins) in P-gp knockout mouse brain at 2.8 to 5.6 MBq, iv; assay type: ADME, organism-based; conditions: in vivo; procedure, shortened: as §4
Brain [28] = assay: AUC (0 to 60 mins) in BCRP knockout mouse brain at 2.8 to 5.6 MBq, iv; assay type: ADME, organism-based; conditions: in vivo; procedure, shortened: as §4
Brain [29] = assay: Ratio of AUC (0 to 60 mins) in wild type mouse brain to AUC (0 to 60 mins) in wild type mouse brain at 2.8 to 5.6 MBq, iv co-administered with GF120918; assay type: ADME, organism-based; conditions: in vivo
Brain [30] = assay: AUC (0 to 60 mins) in wild type mouse brain at 2.8 to 5.6 MBq, iv co-administered with GF120918; assay type: ADME, organism-based; conditions: in vivo; procedure, shortened: as §4
Blood [31] = assay: AUC (0 to 60 mins) in P-gp/BCRP knockout mouse blood at 2.8 to 5.6 MBq, iv; assay type: ADME, tissue-based; procedure, shortened: as §4

| Drug uptake (Lung [1]) [% ID/g] | Drug uptake (Liver [2]) [% ID/g] | Drug uptake (Pancreas [3]) [% ID/g] | Drug uptake (Kidney [4]) [% ID/g] | Drug uptake [5] [% ID/g] | Drug uptake (Blood [6]) [% ID/g] | Drug uptake (Heart [7]) [% ID/g] | Drug uptake (Liver [8]) [% ID/g] | Drug uptake (Kidney [9]) [% ID/g] | Drug uptake [10] [% ID/g] | Drug uptake (Bone) [% ID/g] | Drug uptake (Liver [11]) [% ID/g] | Drug uptake (Pancreas [12]) [% ID/g] | Drug uptake (Spleen) [% ID/g] | Drug uptake (Brain [13]) [% ID/g] | Drug uptake (Heart [14]) [% ID/g] | Drug uptake (Lung [15]) [% ID/g] | Drug uptake (Liver [16]) [% ID/g] | Drug uptake (Kidney [17]) [% ID/g] | Drug uptake [18] [% ID/g] | Compound | further results |
| --- | --- | --- | --- | --- | --- | --- | --- | --- | --- | --- | --- | --- | --- | --- | --- | --- | --- | --- | --- | --- | --- |
| 22.5 | 29.33 | 6.05 | 18 | 5.67 | 0.88 | 3.49 | 31.06 | 16.09 | 9.42 | 1.85 | 23.23 | 8.56 | 6.34 | 0.11 | 2.09 | 16.06 | 25.4 | 11.29 | 22.42 | COc1cc(NC(=O)c2cnc3ccccc3c2)c(C(=O)Nc2ccc(CCN3CCc4cc(OC)c(OCC[18F])cc4C3)cc2)cc1OC | Drug uptake (Muscle tissue): 0.92 % ID/g; Drug uptake (Blood [19]): 0.57 % ID/g; Drug uptake (Heart [20]): 1.74 % ID/g; Drug uptake (Pancreas [21]): 13.56 % ID/g; Drug uptake (Kidney [22]): 10.17 % ID/g; Stability (Plasma): 95.3%; Stability (Brain [23]): 92.5%; Activity (Brain [24]): Active; Ratio AUC (Brain [25]): 8.3; SUV (Brain [26]): 4; SUV (Brain [27]): 9.1; SUV (Brain [28]): 6.5; Ratio AUC (Brain [29]): 7.1; AUC (Brain [30]): 28.1 SUV·min; AUC (Blood [31]): 33.9 SUV·min |
| 19.6 | 4.88 | 6.12 | 20.65 | 4.51 | 0.72 | 2.43 | 5.99 | 24.17 | 7.09 | 1.66 | 5.35 | 11.15 | 5.82 | 0.14 | 1.19 | 6.16 | 11.6 | 23.44 | 12.48 | COc1cc2c(cc1OC)CN(CCc1ccc(NC(=O)c3cccc4c(=O)c5cccc(OCC[18F])c5[nH]c34)cc1)CC2 | Drug uptake (Muscle tissue): 0.53 % ID/g; Drug uptake (Blood [19]): 0.36 % ID/g; Drug uptake (Heart [20]): 0.85 % ID/g; Drug uptake (Pancreas [21]): 15.21 % ID/g; Drug uptake (Kidney [22]): 19.98 % ID/g; Stability (Plasma): 94.1%; Stability (Brain [23]): 91.4%; Activity (Brain [24]): Active; Ratio AUC (Brain [25]): 9; SUV (Brain [26]): 4.4; SUV (Brain [27]): 10.6; SUV (Brain [28]): 5; Ratio AUC (Brain [29]): 6.9; AUC (Brain [30]): 30.2 SUV·min; AUC (Blood [31]): 25 SUV·min |
